{"data": "Measurements of several laboratories", "target": "Serine/threonine-protein kinase OSR1 (OXSR1, Homo sapiens, UniProt O95747)", "note": "Protocols differ between the studies behind these lines."}
{"Structure (SMILES)": "CS(=O)(=O)CCNCc1ccc(-c2ccc3ncnc(Nc4ccc(OCc5cccc(F)c5)c(Cl)c4)c3c2)o1", "observed": "cell-free assay", "tested at": "0.5 µM", "endpoint": "remaining signal", "value": "105%"}
{"Structure (SMILES)": "Cc1ccc(C(=O)Nc2ccc(CN3CCN(C)CC3)c(C(F)(F)F)c2)cc1C#Cc1cnc2cccnn12", "observed": "enzyme activity", "mode": "inhibitor", "tested at": "23.5 nM", "endpoint": "remaining activity", "value": "96%"}
{"Structure (SMILES)": "CCCCNc1ncc2c(-c3ccc(F)cc3)nn(C[C@H]3CC[C@H](N)CC3)c2n1", "observed": "target engagement in cells", "mode": "inhibitor", "method": "chemoproteomics", "tested at": "20 mM", "endpoint": "inhibition", "value": "8.2%"}
{"Structure (SMILES)": "O=C(Nc1cnn(-c2csc(C(=O)NC3COC3)c2)c1)Nc1c(F)cccc1Cl", "observed": "enzyme activity", "mode": "inhibitor", "tested at": "5 µM", "endpoint": "remaining activity", "value": "96.5%"}
{"Structure (SMILES)": "CC1(C)NC(=O)c2[nH]c3c(Cl)c(Cl)ccc3c2C1C#N (centres unmarked)", "observed": "thermal stability", "method": "DSF", "tested at": "10 µM", "endpoint": "ΔTm", "value": "-0.1 °C"}
{"Structure (SMILES)": "CO[C@@H](C)c1c(Nc2ccc([C@@H](N(C)C(=O)C3CCS(=O)(=O)CC3)C(F)(F)F)cc2)cnc2cc(Cl)nn12", "observed": "cell-free assay", "method": "competition with immobilised ligand", "tested at": "1 µM", "endpoint": "remaining binding", "value": "100%"}
{"Structure (SMILES)": "Cn1c2c(Cl)c(Cl)ccc2c2cn[nH]c(=O)c21", "observed": "thermal stability", "method": "DSF", "tested at": "10 µM", "endpoint": "ΔTm", "value": "-0.2 °C"}
{"Structure (SMILES)": "Cn1nc(C(F)(F)F)cc1-c1cnc(N2CCc3cc(S(=O)(=O)Nc4c(F)cc(Cl)cc4F)cc(N4CCCC4=O)c32)nc1", "observed": "cell-free assay", "method": "competition with immobilised ligand", "tested at": "1 µM", "endpoint": "remaining binding", "value": "99%"}
{"Structure (SMILES)": "Cn1c2c(Cl)c(Cl)ccc2c2cc(N)[nH]c(=O)c21", "observed": "thermal stability", "method": "DSF", "tested at": "10 µM", "endpoint": "ΔTm", "value": "-0.2 °C"}
{"Structure (SMILES)": "COc1cccc2c(NCc3ccccc3)nc(-n3c(N)nc4ccccc43)nc12", "observed": "target engagement in cells", "mode": "inhibitor", "method": "chemoproteomics", "tested at": "20 mM", "endpoint": "inhibition", "value": "-6.6%"}
{"Structure (SMILES)": "Cn1c2c(c3ccc(Cl)c(Cl)c31)C(C#N)C1(CCCC1)NC2=O (centres unmarked)", "observed": "thermal stability", "method": "DSF", "tested at": "10 µM", "endpoint": "ΔTm", "value": "-0.1 °C"}
{"Structure (SMILES)": "C[C@@H]1CCN(C(=O)CC#N)C[C@@H]1N(C)c1ncnc2[nH]ccc12", "observed": "cell-free assay", "mode": "inhibitor", "tested at": "0.5 µM", "endpoint": "remaining signal", "value": "98.2%"}
{"Structure (SMILES)": "Cn1c2c(c3ccc(Cl)c(Cl)c31)C(C#N)C(C)(C)NC2=O (centres unmarked)", "observed": "thermal stability", "method": "DSF", "tested at": "10 µM", "endpoint": "ΔTm", "value": "-0.1 °C"}
{"Structure (SMILES)": "CCS(=O)(=O)c1cc2cc(C[C@@](O)(CC(C)(C)c3ccc(F)cc3C(N)=O)C(F)(F)F)[nH]c2cn1", "observed": "cell-free assay", "method": "competition with immobilised ligand", "tested at": "1 µM", "endpoint": "remaining binding", "value": "88%"}
{"Structure (SMILES)": "FC(F)(F)Oc1cccc(-c2cnc3ccc(-c4ccncc4)nn23)c1", "observed": "enzyme activity", "mode": "inhibitor", "method": "radiometric", "tested at": "1 µM", "endpoint": "activity vs control", "value": "97%"}
{"Structure (SMILES)": "Cn1cc(Cl)c2c(Oc3c(F)cc(Nc4cc(Cl)nc(N)n4)cc3F)ccnc21", "observed": "cell-free assay", "method": "competition with immobilised ligand", "tested at": "0.1 µM", "endpoint": "remaining binding", "value": "93%"}
{"Structure (SMILES)": "O=C1NC(=O)c2cc(Nc3ccc(F)cc3)c(Nc3ccc(F)cc3)cc21", "observed": "cell-free assay", "tested at": "0.5 µM", "endpoint": "remaining signal", "value": "101%"}
{"Structure (SMILES)": "COc1ccc2c(O[C@@H]3C[C@H]4C(=O)N[C@]5(C(=O)O)CC5/C=C\\CCCCC[C@H](NC(=O)OC5CCCC5)C(=O)N4C3)cc(-c3csc(NC(=O)C(C)C)n3)nc2c1C (some centres unmarked)", "observed": "cell-free assay", "method": "competition with immobilised ligand", "tested at": "1 µM", "endpoint": "remaining binding", "value": "82%"}
{"Structure (SMILES)": "N#CCCc1ccc2c(c1)-c1[nH]c3ccc([N+](=O)[O-])cc3c1CC(=O)N2", "observed": "cell-free assay", "tested at": "0.5 µM", "endpoint": "remaining signal", "value": "94.6%"}
{"Structure (SMILES)": "Cc1cc(NC(=O)c2cccc(S(F)(F)(F)(F)F)c2)cc(-n2ccn3nc(-c4cccnc4)cc23)c1", "observed": "cell-free assay", "method": "competition with immobilised ligand", "tested at": "1 µM", "endpoint": "remaining binding", "value": "100%"}
{"Structure (SMILES)": "Cc1sc(C(=O)NC2COC2)cc1-n1cc(NC(=O)Nc2c(F)cccc2Cl)cn1", "observed": "enzyme activity", "mode": "inhibitor", "tested at": "10 µM", "endpoint": "remaining activity", "value": "127%"}
{"Structure (SMILES)": "O=C(NS(=O)(=O)c1ccc(NCC2CCOCC2)c([N+](=O)[O-])c1)c1ccc(N2CCN(Cc3ccc(C(F)(F)F)cc3-c3ccc(Cl)cc3)CC2)cc1Oc1cnc2[nH]ccc2c1", "observed": "cell-free assay", "method": "competition with immobilised ligand", "tested at": "1 µM", "endpoint": "remaining binding", "value": "83%"}
{"Structure (SMILES)": "CCN1CCN(Cc2ccc(NC(=O)c3ccc(C)c(Oc4ccnc5[nH]ccc45)c3)cc2C(F)(F)F)CC1", "observed": "target engagement in cells", "mode": "inhibitor", "method": "chemoproteomics", "cells": "Huh-7", "tested at": "10 µM", "endpoint": "inhibition", "value": "-24.5%"}
{"Structure (SMILES)": "CCCCN(CCCC)C(=O)CN1C[C@H](c2cc(OC)c3c(c2)OCO3)[C@@H](C(=O)O)[C@@H]1CC(C)(C)CCC", "observed": "cell-free assay", "method": "competition with immobilised ligand", "tested at": "1 µM", "endpoint": "remaining binding", "value": "89.5%"}
{"Structure (SMILES)": "Cn1c2c(c3ccc(Cl)c(Cl)c31)C(C#N)C1(CCOCC1)NC2=O (centres unmarked)", "observed": "thermal stability", "method": "DSF", "tested at": "10 µM", "endpoint": "ΔTm", "value": "-0.5 °C"}
{"Structure (SMILES)": "COc1cc(Nc2cnc(C#N)c(O[C@H](C)CN(C)C)n2)ncc1-c1cnn(C)c1", "observed": "enzyme activity", "mode": "inhibitor", "method": "radiometric", "tested at": "10 µM", "endpoint": "remaining activity", "value": "106%"}
